# Test results published in ChEMBL document CHEMBL1125259, “Lipophilic glycosyl phosphotriester derivatives of AZT: synthesis, NMR transmembrane transport study, and antiviral activity” (1991).
# Columns and labels:
# Assay type in all cases: functional
# [1] = test system: CCRF-CEM; experiment: Concentration required to reduce the viability of uninfected cells (CEM-CL13) by 50% on day 19.; settings: Homo sapiens, 456 h, read-out: CD50 (the source's name)
# Method in brief: (§1)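 CEM-C113 cells (1×10^5 cells/mL) were infected with HIV-1 LAV-Bru or mock-infected, with compound dilutions in triplicate, for at least 7 days. Medium with or without drug was renewed every 3–4 days for longer runs. MTT absorbance was read at 540 nm. CD50 = 50% reduction of mock-infected absorbance; ED50 = dose giving 50% protection from CPE. Values are averages of at least two experiments.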
# [2] = target: Human immunodeficiency virus type 1 reverse transcriptase (Human immunodeficiency virus 1) (UniProt Q72547); experiment: Compound ability to inhibit the production of HIV reverse transcriptase (RT) in preinfected PBL (peripheral blood lymphocytes) at 7 days at a concentration 1 uM
# Method in brief: (§2)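 PBL were infected with HIV-1 for 1 h at 37 °C, washed twice, and resuspended in complete medium with 10% interleukin-2 and anti-human α-interferon (1000 units/mL). Cells were plated at 1×10^6 cells/well with or without compound. At each time point, 50 µL supernatant was taken for RT assay ([³H]dTTP incorporation, cpm).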
# [3] = target: Human immunodeficiency virus type 1 reverse transcriptase (Human immunodeficiency virus 1) (UniProt Q72547); experiment: Compound ability to inhibit the production of HIV reverse transcriptase (RT) in culture supernatant of CEM-CL13 on at 7 days at a concentration 0.2 uM
# Method in brief: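 CEM-C113 cells in RPMI 1640 with 5% heat-inactivated FCS and polybrene (2 µg/mL) were plated at 1×10^5 cells/mL with compound in PBS, in triplicate, and infected with HIV-1 LAV-Bru. From day 7, every 3–4 days, fresh medium with or without drug was added and 50 µL supernatant was taken for RT microassay. The RT microassay used poly(rA)-oligo(dT) and (methyl-³H)dTTP for 1 h at 37 °C, with TCA precipitation, read as cpm/50 µL.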
# [4] = target: Human immunodeficiency virus type 1 reverse transcriptase (Human immunodeficiency virus 1) (UniProt Q72547); experiment: Compounds were evaluated for anti-RT activity by MTT dose and % cell / viability was reported at 7 days of culture
# Method in brief: (§3)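 HIV-1 was preincubated with compound at 25 µM for 60 min at 37 °C, pelleted, and added to CEM-C113 cells (1×10^5 cells/mL) for 60 min at 37 °C. Medium was then replaced without compound. At days 7 and 9, viability was read by MTT assay on 100 µL of cell suspension.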
# [5] = target: Human immunodeficiency virus type 1 reverse transcriptase (Human immunodeficiency virus 1) (UniProt Q72547); experiment: Compounds were evaluated for anti-RT activity by MTT dose and %protection was reported at 13 days of culture
# [6] = target: Human immunodeficiency virus type 1 reverse transcriptase (Human immunodeficiency virus 1) (UniProt Q72547); experiment: Compounds were evaluated for anti-RT activity by MTT dose and %protection was reported at 9 days of culture; method in brief: as §3
# [7] = target: Human immunodeficiency virus type 1 reverse transcriptase (Human immunodeficiency virus 1) (UniProt Q72547); experiment: Percent inhibition evaluated for anti-RT activity at 0 days of culture; design: concentration or dose not given beside the values; settings: concentration not given here
# Method in brief: (§4)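 HIV-1 (12 500 CCID50) was preincubated with compound at 25 µM final for 60 min at 37 °C, pelleted by ultracentrifugation and resuspended. RT was measured at once with poly(rA)-oligo(dT) and ³H-dTTP (1 h, 37 °C, cpm). Treated virus was then put on CEM-C113 cells for 60 min and replaced with compound-free medium. Supernatant RT was read at days 7 and 9.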
# [8] = target: Human immunodeficiency virus type 1 reverse transcriptase (Human immunodeficiency virus 1) (UniProt Q72547); experiment: Compounds were evaluated for anti-RT activity at 9 days of culture; method in brief: as §4
# [9] = target: Human immunodeficiency virus type 1 reverse transcriptase (Human immunodeficiency virus 1) (UniProt Q72547); experiment: Compound ability to inhibit the production of HIV reverse transcriptase (RT) in culture supernatant of monocytic U937 on at 7 days at a concentration 1 uM
# Method in brief: (§5)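 HIV-1-infected monocytic U937 cultures were kept up to 14 days with compound. Supernatant RT activity was measured as for CEM-C113, as [³H] cpm/50 µL. % inhibition = 100 − 100 × (cpm of treated samples / cpm of control virus).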
# [10] = target: Human immunodeficiency virus type 1 reverse transcriptase (Human immunodeficiency virus 1) (UniProt Q72547); experiment: Compound ability to inhibit the production of HIV reverse transcriptase (RT) in preinfected PBL (peripheral blood lymphocytes) at 7 days at a concentration 5 uM; method in brief: as §2
# [11] = target: Human immunodeficiency virus type 1 reverse transcriptase (Human immunodeficiency virus 1) (UniProt Q72547); experiment: Compounds were evaluated for anti-RT activity at 7 days of culture; method in brief: as §4
# [12] = test system: CCRF-CEM; experiment: Concentration required to reduce the viability of uninfected cells (CEM-CL13) by 50% on day 11.; settings: Homo sapiens, 264 h, read-out: CD50 (the source's name); method in brief: as §1
# [13] = target: Human immunodeficiency virus type 1 reverse transcriptase (Human immunodeficiency virus 1) (UniProt Q72547); experiment: Percent inhibition measured as the production of HIV reverse transcriptase (RT) in culture supernatant of monocytic U937 on at 7 days at a concentration 1 uM
# Method in brief: (§6)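 U937 cells in RPMI 1640 with 5% heat-inactivated FCS, penicillin, streptomycin and polybrene (2 μg/mL), 37 °C, 5% CO2. Infected with HIV-1 LAV-Bru; compounds diluted in PBS. 50 μL supernatant aliquots were assayed for RT: 1 h, 37 °C, pH 7.8, Mg2+, poly(rA)-oligo(dT), [3H]dTTP, TCA-pyrophosphate stop, filter counting. % inhibition = 100 − 100 × (treated cpm / virus-control cpm).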
# [14] = target: Human immunodeficiency virus type 1 reverse transcriptase (Human immunodeficiency virus 1) (UniProt Q72547); experiment: Compound ability to inhibit the production of HIV reverse transcriptase (RT) in culture supernatant of monocytic U937 on at 11 days at a concentration 1 uM; method in brief: as §5
# [15] = target: Human immunodeficiency virus type 1 reverse transcriptase (Human immunodeficiency virus 1) (UniProt Q72547); experiment: Percent inhibition measured as the production of HIV reverse transcriptase (RT) in culture supernatant of monocytic U937 on at 11 days at a concentration 1 uM; method in brief: as §6
# [16] = test system: CCRF-CEM; experiment: Concentration that reduced by 50% the HIV induced CPE (cytopathic effect) on day 11.; settings: Homo sapiens, 264 h, read-out: ED50 (the source's name); method in brief: as §1
# [17] = target: Human immunodeficiency virus type 1 reverse transcriptase (Human immunodeficiency virus 1) (UniProt Q72547); experiment: Compound ability to inhibit the production of HIV reverse transcriptase (RT) in preinfected PBL (peripheral blood lymphocytes) at 10 days at a concentration 5 uM; method in brief: as §2
# [18] = target: Human immunodeficiency virus type 1 reverse transcriptase (Human immunodeficiency virus 1) (UniProt Q72547); experiment: Compound ability to inhibit the production of HIV reverse transcriptase (RT) in preinfected PBL (peripheral blood lymphocytes) at 10 days at a concentration 1 uM; method in brief: as §2
# [19] = target: Human immunodeficiency virus type 1 reverse transcriptase (Human immunodeficiency virus 1) (UniProt Q72547); experiment: Compound ability to inhibit the production of HIV reverse transcriptase (RT) in preinfected PBL (peripheral blood lymphocytes) at 14 days at a concentration 1 uM; method in brief: as §2
# [20] = test system: CCRF-CEM; experiment: Concentration that reduced by 50% the HIV induced CPE (cytopathic effect) on day 22.; settings: Homo sapiens, 528 h, read-out: ED50 (the source's name); method in brief: as §1
# [21] = test system: CCRF-CEM; experiment: Concentration that reduced by 50% the HIV induced CPE (cytopathic effect) on day 7.; settings: Homo sapiens, 168 h, read-out: ED50 (the source's name); method in brief: as §1
# [22] = target: Human immunodeficiency virus type 1 reverse transcriptase (Human immunodeficiency virus 1) (UniProt Q72547); experiment: Compounds were evaluated for anti-RT activity at 0 days of culture; method in brief: as §4
# [23] = target: Human immunodeficiency virus type 1 reverse transcriptase (Human immunodeficiency virus 1) (UniProt Q72547); experiment: Percent inhibition evaluated for anti-RT activity at 7 days of culture; design: concentration or dose not given beside the values; settings: concentration not given here; method in brief: as §4
# [24] = test system: CCRF-CEM; experiment: Concentration that reduced by 50% the HIV induced CPE (cytopathic effect) on day 19.; settings: Homo sapiens, 456 h, read-out: ED50 (the source's name); method in brief: as §1
# [25] = test system: CCRF-CEM; experiment: Concentration required to reduce the viability of uninfected cells (CEM-CL13) by 50% on day 7.; settings: Homo sapiens, 168 h, read-out: CD50 (the source's name); method in brief: as §1
# [26] = target: Human immunodeficiency virus type 1 reverse transcriptase (Human immunodeficiency virus 1) (UniProt Q72547); experiment: Compounds were evaluated for anti-RT activity by MTT dose and % cell / viability was reported at 13 days of culture
# [27] = target: Human immunodeficiency virus type 1 reverse transcriptase (Human immunodeficiency virus 1) (UniProt Q72547); experiment: Percent inhibition evaluated for anti-RT activity at 9 days of culture; design: concentration or dose not given beside the values; settings: concentration not given here; method in brief: as §4
# [28] = target: Human immunodeficiency virus type 1 reverse transcriptase (Human immunodeficiency virus 1) (UniProt Q72547); experiment: Compound ability to inhibit the production of HIV reverse transcriptase (RT) in preinfected PBL (peripheral blood lymphocytes) at 14 days at a concentration 5 uM; method in brief: as §2
Compound,CC50 [1],Activity (c.p.m. 50ul-1) [2],Activity (c.p.m. 50ul-1) [3],Cell viability [4],Protection [5],Protection [6],inhibition [7],Activity (c.p.m. 50ul-1) [8],Activity (c.p.m. 50ul-1) [9],Activity (c.p.m. 50ul-1) [10],Activity (c.p.m. 50ul-1) [11],CC50 [12],inhibition [13],Activity (c.p.m. 50ul-1) [14],inhibition [15],EC50 [16],Activity (c.p.m. 50ul-1) [17],Activity (c.p.m. 50ul-1) [18],Activity (c.p.m. 50ul-1) [19],EC50 [20],other results
CCCCCCCCCCCCCCCCOP(=O)(OC[C@H]1OC(O)[C@H](O)[C@@H](O)[C@@H]1O)OC[C@H]1OC(n2cc(C)c(=O)[nH]c2=O)C[C@@H]1N=[N+]=[N-] (some centres undefined),3200 nM,3490,4500,85%,28%,52%,9%,13000,66000,8210,8000,3000 nM,73%,68000,53%,180 nM,36400,26300,144000,800 nM,EC50 [21]: 180 nM; Activity (c.p.m. 50ul-1) [22]: 16000; inhibition [23]: 87%; EC50 [24]: 1500 nM; CC50 [25]: 11000 nM; Cell viability [26]: 39%; inhibition [27]: 58%; Activity (c.p.m. 50ul-1) [28]: 157000
Cc1cn([C@H]2C[C@H](N=[N+]=[N-])[C@@H](COP(=O)(O)OCCO[C@H]3O[C@H](CO)[C@@H](O)[C@H](O)[C@@H]3O)O2)c(=O)[nH]c1=O,30000 nM,923,4400,39%,7%,12%,0%,39000,306000,855,47000,28000 nM,0%,174000,0%,150 nM,1100,4400,39700,600 nM,EC50 [21]: 160 nM; Activity (c.p.m. 50ul-1) [22]: 30000; inhibition [23]: 25%; EC50 [24]: 140 nM; CC50 [25]: 25000 nM; Cell viability [26]: 20%; inhibition [27]: 0%; Activity (c.p.m. 50ul-1) [28]: 471
CCCCCCCCCCCCCCCCOP(=O)(OC[C@H]1OC(O)[C@@H](O)[C@@H](O)[C@@H]1O)OC[C@H]1OC(n2cc(C)c(=O)[nH]c2=O)C[C@@H]1N=[N+]=[N-] (some centres undefined),2500 nM,9320,4000,77%,10%,18%,30%,10000,122000,3140,18000,2600 nM,51%,225000,0%,300 nM,28000,71500,114000,400 nM,EC50 [21]: 140 nM; Activity (c.p.m. 50ul-1) [22]: 17000; inhibition [23]: 71%; EC50 [24]: 500 nM; CC50 [25]: 2600 nM; Cell viability [26]: 25%; inhibition [27]: 68%; Activity (c.p.m. 50ul-1) [28]: 58300
